The entries come from a sample that favours hits as a whole.
Lmaj promast – inhibitors of Leishmania major promastigote growth. Leishmania major promastigotes, resazurin fluorescence viability. inhibition, % at 10 µM. hit rate 9% among 200,000; in the data active = inhibition above about 50%;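 also: promastigotes grown with compound for 44 hours at 28 °C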
Hep lipid drop – modulators of hepatic lipid droplet formation | AML12 mouse hepatocytes, oleate lipid droplets, BODIPY imaging | inhibition, % at 6.5 µM | hit rate 0.4% among 240,000 | AID 1656;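 active = lipid droplet intensity inhibited by at least 50%, with more than 500 cells counted; inconclusive = wells with under 300 cells, treated as cytotoxic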
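System: AML12 hepatocytes (mouse). Probe or stimulus: oleic acid at 100 µM to induce lipid droplet formation. Times: overnight treatment with compound plus oleate. Detection: Image-based BODIPY and DAPI two-channel analysis. Evaluation: percent inhibition of filter-corrected integrated lipid droplet intensity per well.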
MPTP block – blocks calcium-induced mitochondrial swelling; isolated mouse mitochondria, Ca2+ swelling absorbance, 30 min; inhibition, % at 10 µM; hit rate 1.4% among 360,000; AID 602449;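 active = inhibition of 50% or more, scaled per plate between neutral and stimulator controls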;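 also: 0% = DMSO wells given calcium and 100% = 1 mM EGTA wells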
DTT redox prof – compounds producing H2O2 with reducing agent – biochemical, NIH compound library profiling, artefact control for MLSCN library redox annotation, primary screen | hit rate 0.03% among 200,000 | AID 878 | DTT-dependent redox cycling H2O2, phenol red/HRP absorbance; 100% = 100 µM peroxide control, 0% = buffer | activation, % at 10 µM;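 active = activation of at least 50% relative to the plate's high and low controls in the primary single-dose screen; inactive = activation below 50%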;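 also: compound incubated with DTT at 0.8 mM final as the reducing agent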
T cruzi inh – blocks replication of Trypanosoma cruzi | T. cruzi beta-gal in NIH3T3, luminescence, 90 h | inhibition, % (no concentration beside the values) | hit rate 1.4% among 300,000 | AID 1885;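 active = mean inhibition across valid replicates above about 55%, limit read from the data; inconclusive = mean below that limit but half or more replicates reach it; inactive = mean below it, under half of replicates reach it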;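 also: signal also drops with host cell toxicity which is not excluded here; 0% = plate median of DMSO wells and 100% = zero luminescence signal; higher percent means less beta-gal luminescence so fewer parasites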
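Read-out: Parasite load inhibition, % | Test system: Mouse NIH/3T3 fibroblasts infected with β-gal-expressing T. cruzi Tulahuen C4 | Amount: 5,000 cells/well | Medium: DMEM, 2% fetal bovine serum | Signal: GalScreen β-gal luminescence, detergent lysis, 60 min | Timing: 3 h attach, ≥90 h co-culture | Also added: Tulahuen C4 trypomastigotes, 5000/well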
* marks the source's active call; other numbers are inactive results; ? = inconclusive; nt = not tested or not shown.

SMILES | Lmaj promast | Hep lipid drop | MPTP block | DTT redox prof | T cruzi inh
Cc1cccc(S(=O)(=O)Nc2ccc(-n3c(C)nc4ccccc4c3=O)cc2)c1 | nt | nt | 1 | nt | -11
COc1cccc(/C=N/Nc2ncnc3c2[nH]c2ccc(C)cc23)c1OC | nt | 22 | 8 | nt | 12
COc1ccc(CS(=O)(=O)c2nc(C)cc(C)c2S(C)(=O)=O)cc1 | 0 | -18 | 0 | 0 | -21
CN(C)c1nc(Cl)nc2c1nc(Cl)n2C1CCCCO1 (configuration not stated) | nt | nt | 0 | nt | nt
CCc1cc(C(=O)c2ccc(C)cc2)c(NC(=O)CCl)s1 | 88* | 18 | 3 | 0 | 7
COc1ccc(NC2=NCC(Cc3ccc(Br)cc3)S2)cc1 (configuration not stated) | 88* | 0 | 0 | 0 | 40
Cc1cc(F)ccc1S(=O)(=O)N1CCC2(CC1)OCCN2S(=O)(=O)c1cccs1 | nt | nt | 0 | nt | 15
Cc1ccc(S(=O)(=O)NC(=O)C2(C)CCN2C(=O)CCc2ccc(Cl)cc2Cl)nc1 (configuration not stated) | nt | nt | -1 | nt | nt
Cc1cccc(N2CCN(c3nc(C)cc(C)c3C#N)CC2C)c1 (configuration not stated) | nt | -22 | 1 | nt | 65*
CCN1C(=O)[C@H]2[C@@H](c3ccc(OC)cc3)N3C(=O)CN(CCOC)C(=O)[C@@]3(Cc3ccccc3)[C@H]2C1=O | nt | -2 | 2 | nt | 7
COC(=O)C1=C(C)N(c2ccccc2)C(=S)NC1c1ccccc1C(F)(F)F (configuration not stated) | 70* | 4 | 2 | 0 | 6
COCCN(C(=S)Nc1ccc(C)cc1)C(C)c1cccnc1 (configuration not stated) | 80* | -14 | 2 | -1 | 2
O=C(NCCCN1CCOCC1)C(Sc1ccccc1)c1ccccc1 (configuration not stated) | 91* | 6 | 0 | 2 | 9
CCN(CC)CCNC(=S)N1CCn2c(nc3ccccc32)C1 | 0 | -2 | 29 | -1 | -5
O=C(NCCc1ccccc1Cl)C1CC(=O)N(C2CCCCC2)C1 (configuration not stated) | nt | nt | 0 | nt | -1
CC1CCN(C2=C(NS(=O)(=O)c3ccccc3)C(=O)c3ccccc3C2=O)CC1 | nt | 35 | 4 | nt | 9
CCOC(=O)c1c(C)nc2sc(C(=O)Nc3ccc(C(C)=O)cc3)c(N)c2c1-c1ccc(OC)cc1 | 95* | -3 | 3 | 2 | 34
COc1ccc(C(=O)Cn2c(C(C)=O)nc3ccccc32)cc1 | nt | nt | -2 | nt | nt
CCCCN1C(=O)C(CC(=O)NCCc2ccccn2)CC(C(=O)N2CCCCCC2)=C1C (configuration not stated) | nt | nt | 2 | nt | nt
CCOC(=O)C1CCN(c2c(NCc3ccc(C(=O)Nc4ccc(C)cc4)cc3)c(=O)c2=O)CC1 | nt | -16 | 1 | nt | -6
Cc1ccc(C(=O)OCC(=O)Nc2ccccc2Sc2ccccc2)cc1C | 62* | -5 | 0 | nt | 0
CC1(C)OC(=O)C2=C(C[C@@H](C3CCCCC3)O[C@H]2c2ccc(Cl)cc2)O1 | nt | nt | 1 | nt | nt
CCCN1CCN(CCCNC(=O)CCn2nc(-c3ccccc3)ccc2=O)CC1 | 2 | -3 | 0 | -1 | -16
N#Cc1cnn(-c2nc3sc4c(c3c(=O)[nH]2)CCCC4)c1N | 94* | -22 | -3 | -3 | 53
COc1cc(NS(=O)(=O)c2ccc(NC(=O)/C=C/C(=O)O)cc2)nc(OC)n1 | nt | -2 | -2 | nt | 0
SMILES | Lmaj promast | Hep lipid drop | MPTP block | DTT redox prof | T cruzi inh
COc1ccc(N2C(=O)C(Cl)=C(Nc3ccccc3O)C2=O)cc1 | 98* | -14 | 1 | 0 | 2
Cc1ccc(N(C(=O)c2snc(C(N)=O)c2N)C(C(=O)NCCC(C)C)c2ccco2)cc1 (configuration not stated) | 65* | 7 | 1 | 0 | 56*
CNC(=S)N1N=C(c2ccccc2)CC1c1ccccc1Cl (configuration not stated) | 2 | 12 | 0 | -9 | 15
Cn1c(=O)oc2cc(S(=O)(=O)NC3CCCCC3)ccc21 | nt | -42 | -1 | nt | -5
CN(C)/N=C/C=C1\CCC/C(=C/c2cccs2)C1=O | nt | -21 | 3 | nt | -12
COc1cccc(-n2c(CN3CCN(c4ccc(C)cc4)C(C)C3)nc3ccc([N+](=O)[O-])cc3c2=O)c1 (configuration not stated) | 92* | -12 | 2 | 0 | 39
CC1Cc2ccccc2N1C(=O)C1CCN(S(=O)(=O)Cc2ccccc2)CC1 (configuration not stated) | 54* | nt | 1 | 1 | 0
O=C(COC(=O)c1cccc2c1C(=O)c1ccccc1C2=O)NC1CCCCC1 | 3 | 0 | 4 | 0 | 13
Nc1nc(NCc2ccccc2)nc(NCc2ccccc2)c1[N+](=O)[O-] | 18 | -16 | 1 | 3 | 13
O=C(NC(C(=O)N/N=C/c1cccnc1)c1n[nH]c(=O)c2ccccc12)c1ccccc1 (configuration not stated) | nt | 0 | 0 | nt | -5
OCC1(Cc2cccc(C(F)(F)F)c2)CCN(Cc2cc3ccccc3o2)CC1 | 84* | -13 | -1 | 0 | 26
COc1ccc(NS(=O)(=O)N2CCOCC2)cc1 | nt | -16 | -1 | nt | -18
Cc1ccc(C)c(-n2c3nc(=O)[nH]c(=O)c-3cc3cc([N+](=O)[O-])ccc32)c1 | 97* | ? | 1 | 0 | nt
C(=N\Nc1nc2ccccc2[nH]1)/c1ccncc1 | 14 | -4 | 0 | 0 | -15
COc1ccc(Nc2ncccc2C(=O)Nc2ccccc2)cc1 | 28 | nt | 0 | 0 | -3
c1ccc(-c2ccccc2OCCOCCN2CCCCC2)cc1 | 72* | -7 | 2 | 0 | 8
Cc1cc(-c2nnc3n2N=C(c2ccc(-c4ccccc4)cc2)CS3)n[nH]1 | 66* | nt | -2 | 0 | 46
Cc1nc(SCC(=O)NCCc2ccccc2)c2oc3ccccc3c2n1 | -1 | nt | 1 | 2 | 4
OCCCNc1c2ccccc2nc2ccccc12 | nt | nt | -1 | nt | 70*
CC(C)Oc1ccc(CCN=C(N)N=C(N)N)cc1Cl | 81* | -1 | -2 | -1 | -7
Cc1ccc(S(=O)(=O)N=Nc2c(O)[nH]c3ccccc23)cc1 | -5 | -3 | -1 | 0 | -11
COc1ccc(N2CCN(C(=O)CCn3nnc4ccccc43)CC2)cc1 | 89* | nt | 8 | 0 | 4
Cc1ccc(NC(=O)CNc2ccccc2N2CCCC2=O)cc1S(=O)(=O)N1CCCCC1 | nt | nt | 0 | nt | nt
Cc1onc(-c2ccccc2Cl)c1C(=O)N/N=C(\N)COc1ccc(Cl)cc1 | 84* | 1 | 8 | 2 | 12
COc1ccccc1NC(=S)N(Cc1ccc(C)cc1)Cc1ccccn1 | 91* | 16 | 0 | 0 | 55*
